Experiment [1] relates to Cavia porcellus. The experiment in a line: Bronchodilatory activity in iv dosed Hartley guinea pig assessed as inhibition of serotonin-induced constriction compound of total 3 to 4 doses at 15 mins interval starting first dose 2 mins post challenge. It counts as functional. Put shortly:
(§1)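 Ventilated, curarized guinea pigs received repeated 12-s IV spasmogen injections every 5 min, tuned to a 20-50 cm water rise in tracheal pressure. Three or four logarithmically spaced IV doses were given over 1 min, at 15-min intervals, with at least four animals per spasmogen. ED50 is the dose giving -50% spasm variation, taken from a semilog regression. When -50% was not reached, ED50 is reported as greater than the top dose.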

The test system of experiment [2] is Cavia porcellus. Put plainly: Bronchodilatory activity in iv dosed Hartley guinea pig assessed as inhibition of histamine-induced constriction compound of total 3 to 4 doses at 15 mins interval starting first dose 2 mins post challenge. The format is functional. The essentials: as §1
In experiment [3] the test system is Cavia porcellus. Put plainly: Bronchodilatory activity in iv dosed Hartley guinea pig assessed as inhibition of acetylcholine-induced constriction compound of total 3 to 4 doses at 15 mins interval starting first dose 2 mins post challenge. It counts as functional. Put shortly:
as §1

Experiment [4] has as its system Cavia porcellus. The experiment in a line: Bronchodilatory activity in iv dosed Hartley guinea pig assessed as inhibition of acetylcholine-induced constriction at 3.2 mg/kg, iv of total 3 to 4 doses at 15 mins interval starting 2 mins post challenge. The format is functional. Put shortly:
(§2)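 Artificially ventilated, curarized guinea pigs. Spasmogen was given IV in 12-s injections every 5 min, adjusted to raise tracheal pressure by 20-50 cm water. After three similar control spasms, drug was infused IV over 1 min. Sodium salts were given in water and esters in 10% aqueous ethanol. Read-out was % variation of spasm amplitude versus control, in at least four animals per spasmogen.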

Experiment [5] relates to Cavia porcellus. Put plainly: Bronchodilatory activity in iv dosed Hartley guinea pig assessed as inhibition of histamine-induced constriction at 3.2 mg/kg, iv of total 3 to 4 doses at 15 mins interval starting 2 mins post challenge. It counts as functional. The essentials: as §2
In experiment [6] the test system is Cavia porcellus. Put plainly: Bronchodilatory activity in iv dosed Hartley guinea pig assessed as inhibition of serotonin-induced constriction at 3.2 mg/kg, iv of total 3 to 4 doses at 15 mins interval starting 2 mins post challenge. The format is functional. The essentials: as §2
The test system of the next experiment is Canis familiaris. Put plainly: Bronchodilatory activity in anesthetized dog assessed as inhibition of pilocarpine-induced bronchospasms compound administered through aerosol 15 mins post challenge measured up to 1 hr. It counts as functional, organism-based. Conditions: Canis lupus familiaris.
The mark [7] stands for this setting: Cavia porcellus, Hartley, iv, read-out: ED50.

Experimental findings from ChEMBL document CHEMBL3244318, “Prostaglandins and congeners. 14. Synthesis and bronchodilator activity of dl-16,16-trimethyleneprostaglandins” (1977) are described below.

Each structure is given as a SMILES string. Calls of active or inactive are those of the source. No cut-off for these calls is given here.

As for `CCCCC1([C@H](O)/C=C/C2CCC(=O)[C@@H]2CCCCCCC(=O)OCC)CCC1` (mixture of isomers), the values for the ED50 in the experiment with Cavia porcellus [1] and with Cavia porcellus [2] (setting [7]) were 409 µg/kg and 15.1 µg/kg, respectively.
With `CCCCC1([C@@H](O)/C=C/C2CCC(=O)[C@@H]2CCCCCCC(=O)OCC)CCC1` (mixture of isomers), the median effective dose (ED50) – broadly, the midpoint of the dose-response relation – is 2.06 µg/kg with Cavia porcellus [3] (setting [7]) and 32 µg/kg in the experiment on Cavia porcellus [2] (setting [7]).
As to `CCCCC1([C@H](O)/C=C/C2CCC(=O)[C@@H]2CCCCCCC(=O)O)CCC1` (mixture of isomers), the ED50 amounted to 47.8 µg/kg with Cavia porcellus [3] (Cavia porcellus, Hartley, iv) and 2.4 µg/kg with Cavia porcellus [2] (setting [7]).
As to `CCCCC1([C@@H](O)/C=C/C2CCC(=O)[C@@H]2CCCCCCC(=O)O)CCC1` (mixture of isomers), in the experiment with Cavia porcellus [4], the inhibition in vivo (as a rule, the change of the read-out against control, counted positive when it falls) at 3.2 mg/kg was under 50%. Further, the ED50 was determined as 20.3 µg/kg in the experiment on Cavia porcellus [1] and 13.9 µg/kg in the experiment on Cavia porcellus [2] (setting [7]).
For the compound `CCCCC1([C@H](O)/C=C/C2CCC(=O)[C@@H]2C/C=C\CCCC(=O)O)CCC1` (mixture of isomers), the ED50 with Cavia porcellus [3] (setting [7]) stood at 24.2 µg/kg; with Cavia porcellus [1], 7.67 µg/kg; in the experiment with Cavia porcellus [2] (setting [7]), 2.2 µg/kg.
In the case of `CCCCC1([C@@H](O)/C=C/C2CCC(=O)[C@@H]2C/C=C\CCCC(=O)O)CCC1` (mixture of isomers), the inhibition in vivo at 3.2 mg/kg in the experiment with Cavia porcellus [4] and in the experiment with Cavia porcellus [5] was under 50% in each case.
As for `CCCCC1([C@H](O)/C=C/C2CCC(=O)[C@@H]2CCCCCC(=O)OCC)CCC1` (mixture of isomers), the inhibition in vivo at 3.2 mg/kg with Cavia porcellus [6], with Cavia porcellus [4] and in the experiment on Cavia porcellus [5] was under 50% in each case.
On to `CCCCC1([C@H](O)/C=C/C2CCC(=O)[C@@H]2C/C=C\CCCC(=O)OCC)CCC1` (mixture of isomers), for which the ED50 in the experiment on Cavia porcellus [1] is 135 µg/kg; with Cavia porcellus [2] (setting [7]), 221 µg/kg.
As for `CCCCC1([C@@H](O)/C=C/C2CCC(=O)[C@@H]2C/C=C\CCCC(=O)OCC)CCC1` (mixture of isomers), the inhibition in vivo at 3.2 mg/kg in the experiment on Cavia porcellus [6], in the experiment on Cavia porcellus [4] and in the experiment on Cavia porcellus [5] was under 50% each time.
For the compound `CCCCC1([C@H](O)/C=C/C2CCC(=O)[C@@H]2CCCCCC(=O)O)CCC1` (mixture of isomers), the results for the median effective dose (ED50) in the experiment with Cavia porcellus [3] (setting [7]), in the experiment with Cavia porcellus [1] and in the experiment on Cavia porcellus [2] (setting [7]) were 320 µg/kg, 32 µg/kg and 32 µg/kg, respectively.
Take `CCCCC1([C@H](O)/C=C/C2CCC(=O)[C@@H]2CCCCCCCC(=O)OCC)CCC1` (mixture of isomers): the inhibition in vivo at 3.2 mg/kg with Cavia porcellus [6], in the experiment with Cavia porcellus [4] and with Cavia porcellus [5] was under 50% in each case.
Regarding `CCCCC1([C@@H](O)/C=C/C2CCC(=O)[C@@H]2CCCCCCCC(=O)OCC)CCC1` (mixture of isomers), the inhibition in vivo at 3.2 mg/kg in the experiment on Cavia porcellus [6], with Cavia porcellus [4] and with Cavia porcellus [5] was under 50% each time.
In the case of `CCCCC1([C@H](O)/C=C/C2CCC(=O)[C@@H]2CCCCCCCC(=O)O)CCC1` (mixture of isomers), the inhibition in vivo at 3.2 mg/kg in the experiment with Cavia porcellus [6], with Cavia porcellus [4] and in the experiment on Cavia porcellus [5] was under 50% throughout.
As for `CCCCC1([C@@H](O)/C=C/C2CCC(=O)[C@@H]2CCCCCCCC(=O)O)CCC1` (mixture of isomers), the inhibition in vivo at 3.2 mg/kg with Cavia porcellus [6], with Cavia porcellus [4] and in the experiment with Cavia porcellus [5] was under 50% throughout.
Consider `CCCCC1([C@H](O)/C=C/C2CCC(=O)[C@@H]2CCCCCCCCC(=O)OCC)CCC1` (mixture of isomers), for which the inhibition in vivo at 3.2 mg/kg in the experiment with Cavia porcellus [4] was under 50%. Also, the values for the ED50 in the experiment with Cavia porcellus [1] and in the experiment with Cavia porcellus [2] (setting [7]) were 4380 µg/kg and 6210 µg/kg, respectively.
With `CCCCC1([C@@H](O)/C=C/C2CCC(=O)[C@@H]2CCCCCCCCC(=O)OCC)CCC1` (mixture of isomers), the inhibition in vivo at 3.2 mg/kg in the experiment on Cavia porcellus [6], in the experiment with Cavia porcellus [4] and with Cavia porcellus [5] was under 50% each time.
In the case of `CCCCC1([C@H](O)/C=C/C2CCC(=O)[C@@H]2CCCCCCCCC(=O)O)CCC1` (mixture of isomers), the inhibition in vivo at 3.2 mg/kg in the experiment with Cavia porcellus [6], in the experiment on Cavia porcellus [4] and in the experiment with Cavia porcellus [5] was under 50% each time.
With `CCCCC1([C@@H](O)/C=C/C2CCC(=O)[C@@H]2CCCCCCCCC(=O)O)CCC1` (mixture of isomers), the inhibition in vivo at 3.2 mg/kg in the experiment on Cavia porcellus [6], with Cavia porcellus [4] and with Cavia porcellus [5] was under 50% throughout.
Take `CCCCC1([C@H](O)/C=C/C2CCC(=O)[C@@H]2CCCCC(C)(C)CC(=O)OCC)CCC1` (mixture of isomers): the inhibition in vivo at 3.2 mg/kg with Cavia porcellus [6], in the experiment with Cavia porcellus [4] and in the experiment on Cavia porcellus [5] was under 50% in each case.
On to `CCCCC1([C@@H](O)/C=C/C2CCC(=O)[C@@H]2CCCCC(C)(C)CC(=O)OCC)CCC1` (mixture of isomers), for which the inhibition in vivo at 3.2 mg/kg with Cavia porcellus [6], in the experiment with Cavia porcellus [4] and with Cavia porcellus [5] was under 50% throughout.
Regarding `CCCCC1([C@H](O)/C=C/C2CCC(=O)[C@@H]2CCCCC(C)(C)CC(=O)O)CCC1` (mixture of isomers), the inhibition in vivo at 3.2 mg/kg in the experiment with Cavia porcellus [6], in the experiment with Cavia porcellus [4] and in the experiment on Cavia porcellus [5] was under 50% in each case.
In the case of `CCCCC1([C@@H](O)/C=C/C2CCC(=O)[C@@H]2CCCCC(C)(C)CC(=O)O)CCC1` (mixture of isomers), the inhibition in vivo at 3.2 mg/kg in the experiment on Cavia porcellus [6], in the experiment with Cavia porcellus [4] and in the experiment on Cavia porcellus [5] was under 50% each time.
As to `CCCCC1([C@H](O)/C=C/C2CCC(=O)[C@@H]2CCCCSCC(=O)OCC)CCC1` (mixture of isomers), the values for the ED50 with Cavia porcellus [3] (setting [7]), with Cavia porcellus [1] and in the experiment on Cavia porcellus [2] (setting [7]) were 909 µg/kg, 300 µg/kg and 30 µg/kg, respectively.
For `CCCCC1([C@@H](O)/C=C/C2CCC(=O)[C@@H]2CCCCSCC(=O)OCC)CCC1` (mixture of isomers), the inhibition in vivo at 3.2 mg/kg with Cavia porcellus [6] and in the experiment with Cavia porcellus [4] was under 50% throughout. Also, in the experiment with Cavia porcellus [2] (setting [7]), the ED50 was over 672 µg/kg.
On to `CCCCC1([C@H](O)/C=C/C2CCC(=O)[C@@H]2CCCCSCC(=O)O)CCC1` (mixture of isomers), for which, in the experiment on Cavia porcellus [4], the inhibition in vivo at 3.2 mg/kg was under 50%. The ED50 in the experiment on Cavia porcellus [1] turned out to be 171 µg/kg; in the experiment on Cavia porcellus [2] (setting [7]) it was 91.2 µg/kg.
Consider `CCCCC1([C@@H](O)/C=C/C2CCC(=O)[C@@H]2CCCCSCC(=O)O)CCC1` (mixture of isomers), for which the inhibition in vivo at 3.2 mg/kg in the experiment with Cavia porcellus [6] and in the experiment on Cavia porcellus [4] was under 50% in each case. The ED50 with Cavia porcellus [2] (setting [7]) is 606 µg/kg.
For `CCCCC1([C@H](O)/C=C/C2[C@H](O)CC(=O)[C@@H]2CCCCCCC(=O)O)CCC1` (mixture of isomers), the ED50 in the experiment on Cavia porcellus [3] (setting [7]) worked out at 1.45 µg/kg; with Cavia porcellus [1], 1.26 µg/kg; in the experiment on Cavia porcellus [2], 0.555 µg/kg. Also, in the experiment with Canis familiaris, the inhibition entry is “Active”.
As for `CCCCC1([C@@H](O)/C=C/C2[C@H](O)CC(=O)[C@@H]2CCCCCCC(=O)O)CCC1` (mixture of isomers), the ED50 with Cavia porcellus [3] (setting [7]) was 30 µg/kg; in the experiment with Cavia porcellus [1] it was 43.9 µg/kg; in the experiment with Cavia porcellus [2] (setting [7]), 17 µg/kg. For the same compound, the inhibition result in the experiment with Canis familiaris is “Active”.
For the compound `CCCCC1([C@H](O)/C=C/C2[C@H](O)CC(=O)[C@@H]2C/C=C\CCCC(=O)O)CCC1` (mixture of isomers), the ED50 in the experiment with Cavia porcellus [3] (setting [7]) was 1.06 µg/kg; with Cavia porcellus [1], 2.51 µg/kg; with Cavia porcellus [2] (setting [7]) it was 1.54 µg/kg.
In the same order, the values of `CCCCC1([C@@H](O)/C=C/C2[C@H](O)CC(=O)[C@@H]2C/C=C\CCCC(=O)O)CCC1` (mixture of isomers) are 32 µg/kg, 305 µg/kg and 48.4 µg/kg.
Take `CCCC1([C@H](O)/C=C/C2[C@H](O)CC(=O)[C@@H]2C/C=C\CCCC(=O)O)CCC1` (mixture of isomers): the ED50 in the experiment with Cavia porcellus [3] (setting [7]) was 3 µg/kg; in the experiment with Cavia porcellus [1], 3 µg/kg; in the experiment on Cavia porcellus [2], 0.0979 µg/kg.
`CCCC1([C@@H](O)/C=C/C2[C@H](O)CC(=O)[C@@H]2C/C=C\CCCC(=O)O)CCC1` (mixture of isomers): the inhibition in vivo at 3.2 mg/kg in the experiment on Cavia porcellus [4] is under 50%. In addition, the ED50 in the experiment with Cavia porcellus [1] was found to be 265 µg/kg; with Cavia porcellus [2] (setting [7]), 46.7 µg/kg.
Consider `CCCCC[C@H](O)/C=C/[C@H]1[C@H](O)CC(=O)[C@@H]1CCCCCCC(=O)O` [ALPROSTADIL], for which the ED50 came out at 3.3 µg/kg in the experiment with Cavia porcellus [3], 1.07 µg/kg with Cavia porcellus [1] and 0.7 µg/kg with Cavia porcellus [2] (setting [7]). Further, in the experiment on Canis familiaris, the inhibition result was “Active”.
